# *1 amine or outer side, *2 acyl side, *3 side chain or, on linkers, in order; H or OH if unused. Where a SMILES comes first, the peptide text is derived from it. [ ]: non-standard residue; d: D form. The star is where a group is joined. X2 = O=C(c1cc(N=C=S)ccc1-c1c2ccc(=O)cc-2oc2cc(O)ccc12)*; Gly(N-but-3-enyl) = O=C(CN(CCC=[*:3])[*:1])[*:2]; X5 = C=CCN([C@@H](CC(C)C)C(=O)[*:2])[*:1]; pY = N[C@@H](Cc1ccc(OP(=O)(O)O)cc1)C(=O)O; 3Amb = NCc1cccc(C(=O)O)c1; NH(but-3-enyl) = C=CCCN*; Ahx = NCCCCCC(=O)O; Ava = NCCCCC(=O)O; GABA = NCCCC(=O)O; NHAllyl = C=CCN*
# Biological target: T1, SHC-transforming protein 1 (Homo sapiens, UniProt P29353)
# T1 sequence (P29353 whole entry): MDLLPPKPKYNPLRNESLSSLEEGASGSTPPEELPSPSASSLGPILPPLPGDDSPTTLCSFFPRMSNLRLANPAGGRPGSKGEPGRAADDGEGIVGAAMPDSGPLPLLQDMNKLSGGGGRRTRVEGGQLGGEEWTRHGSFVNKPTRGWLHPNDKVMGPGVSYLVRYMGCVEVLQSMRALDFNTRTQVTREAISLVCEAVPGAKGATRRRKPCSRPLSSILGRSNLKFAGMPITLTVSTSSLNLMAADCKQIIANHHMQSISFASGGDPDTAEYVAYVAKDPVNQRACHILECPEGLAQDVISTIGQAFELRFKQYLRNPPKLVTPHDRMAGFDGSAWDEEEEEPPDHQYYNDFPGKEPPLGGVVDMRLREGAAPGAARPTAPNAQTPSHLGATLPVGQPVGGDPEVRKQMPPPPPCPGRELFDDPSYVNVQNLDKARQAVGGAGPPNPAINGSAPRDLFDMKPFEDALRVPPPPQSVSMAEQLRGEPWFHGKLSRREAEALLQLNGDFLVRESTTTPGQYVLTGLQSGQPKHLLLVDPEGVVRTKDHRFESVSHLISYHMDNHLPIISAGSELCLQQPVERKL
# Test: Displacement of FITC-tagged NH-(CH2)4-CO-phospho-tyrosine-glutamine-glycine-leucine-serine-amide from Shc Src homology 2 domain by fluorescence anisotropy competition assay
# Method in brief: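 Competition FA: preformed complex of 2 μM Shc SH2 domain protein and 10 nM FITC reference peptide in 10 mM HEPES, 150 mM NaCl pH 7.5 with 10% (v/v) DMSO; unlabeled competitors serially diluted from 500 μM. Excitation 485 nm, parallel/perpendicular emission 535 nm. Fractional binding from anisotropy; IC50 where spline (order three, three knots) reached one half.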
Structure (SMILES),IC50 [µM],Kd [µM]
C=CCN(CC(=O)N[C@@H](CC(C)C)C(N)=O)C(=O)[C@H](CCC(N)=O)NC(=O)[C@H](Cc1ccc(OP(=O)(O)O)cc1)NC(C)=O (HELM PEPTIDE1{[ac].[O=C([C@H](Cc1ccc(OP(=O)(O)O)cc1)N[*:1])[*:2]].Q.[C=CCN(CC(=O)[*:2])[*:1]].L.[am]}$$$$V2.0),26.6,–
CC(=O)N[C@@H](Cc1ccc(OP(=O)(O)O)cc1)C(=O)N[C@@H](CCC(N)=O)C(=O)N(CCCC(C)C)CC(=O)N[C@@H](CC(C)C)C(N)=O,29,–
CC(=O)NCCCCC(=O)N[C@@H](Cc1ccc(OP(=O)(O)O)cc1)C(=O)N[C@@H](CCC(N)=O)C(=O)NCC(=O)N[C@@H](CC(C)C)C(=O)N[C@@H](CO)C(N)=O (HELM PEPTIDE1{[ac].[O=C(CCCCN[*:1])[*:2]].[O=C([C@H](Cc1ccc(OP(=O)(O)O)cc1)N[*:1])[*:2]].Q.G.L.S.[am]}$$$$V2.0),–,158
C=CCNC(=O)[C@H](CC(C)C)N(CC=C)C(=O)CNC(=O)[C@H](CCC(N)=O)NC(=O)[C@H](Cc1ccc(OP(=O)(O)O)cc1)NC(C)=O,81,–
CCC#CCN(CC(=O)N[C@@H](CC(C)C)C(N)=O)C(=O)[C@H](CCC(N)=O)NC(=O)[C@H](Cc1ccc(OP(=O)(O)O)cc1)NC(C)=O,17,–
C=CCNC(=O)[C@H](CO)NC(=O)[C@H](CC(C)C)NC(=O)CNC(=O)[C@H](CCC(N)=O)NC(=O)[C@H](Cc1ccc(OP(=O)(O)O)cc1)N(CC=C)C(C)=O (HELM PEPTIDE1{[ac].[C=CCN([C@@H](Cc1ccc(OP(=O)(O)O)cc1)C(=O)[*:2])[*:1]].Q.G.L.S.[C=CCN[*:1]]}$$$$V2.0),41,–
C=CCCCCN(CC(=O)N[C@@H](CC(C)C)C(N)=O)C(=O)[C@H](CCC(N)=O)NC(=O)[C@H](Cc1ccc(OP(=O)(O)O)cc1)NC(C)=O,14,–
C=CCCNC(=O)[C@H](CO)NC(=O)[C@H](CC(C)C)NC(=O)CN(CCC=C)C(=O)[C@H](CCC(N)=O)NC(=O)[C@H](Cc1ccc(OP(=O)(O)O)cc1)NC(C)=O (Ac-[pY]Q[Gly(N-but-3-enyl)]LS-{NH(but-3-enyl)}),8,–
C=CCCCN(CC(=O)N[C@@H](CC(C)C)C(N)=O)C(=O)[C@H](CCC(N)=O)NC(=O)[C@H](Cc1ccc(OP(=O)(O)O)cc1)NC(C)=O,16,–
CC(=O)N[C@@H](Cc1ccc(OP(=O)(O)O)cc1)C(=O)N[C@@H](CCC(N)=O)C(=O)N(CCC(C)C)CC(=O)N[C@@H](CC(C)C)C(N)=O (HELM PEPTIDE1{[ac].[O=C([C@H](Cc1ccc(OP(=O)(O)O)cc1)N[*:1])[*:2]].Q.[CC(C)CCN(CC(=O)[*:2])[*:1]].L.[am]}$$$$V2.0),17,–
CCOCCN(CC(=O)N[C@@H](CC(C)C)C(N)=O)C(=O)[C@H](CCC(N)=O)NC(=O)[C@H](Cc1ccc(OP(=O)(O)O)cc1)NC(C)=O (HELM PEPTIDE1{[ac].[O=C([C@H](Cc1ccc(OP(=O)(O)O)cc1)N[*:1])[*:2]].Q.[CCOCCN(CC(=O)[*:2])[*:1]].L.[am]}$$$$V2.0),33,–
CC(=O)N[C@@H](Cc1ccc(OP(=O)(O)O)cc1)C(=O)N[C@@H](CCC(N)=O)C(=O)N(CCCC(F)(F)F)CC(=O)N[C@@H](CC(C)C)C(N)=O,23,–
CC(=O)N[C@@H](Cc1ccc(OP(=O)(O)O)cc1)C(=O)N[C@@H](CCC(N)=O)C(=O)NCC(=O)N[C@@H](CC(C)C)C(N)=O (HELM PEPTIDE1{[ac].[O=C([C@H](Cc1ccc(OP(=O)(O)O)cc1)N[*:1])[*:2]].Q.G.L.[am]}$$$$V2.0),248,–
CCCN(CC(=O)N[C@@H](CC(C)C)C(N)=O)C(=O)[C@H](CCC(N)=O)NC(=O)[C@H](Cc1ccc(OP(=O)(O)O)cc1)NC(C)=O (HELM PEPTIDE1{[ac].[O=C([C@H](Cc1ccc(OP(=O)(O)O)cc1)N[*:1])[*:2]].Q.[CCCN(CC(=O)[*:2])[*:1]].L.[am]}$$$$V2.0),25.7,–
C=CCNC(=O)[C@H](CO)NC(=O)[C@H](CC(C)C)N(CC=C)C(=O)CNC(=O)[C@H](CCC(N)=O)NC(=O)[C@H](Cc1ccc(OP(=O)(O)O)cc1)NC(C)=O (Ac-[pY]QG[X5]S-NHAllyl),353,–
CC(=O)N[C@@H](Cc1ccc(OP(=O)(O)O)cc1)C(=O)N[C@@H](CCC(N)=O)C(=O)N(CCCCF)CC(=O)N[C@@H](CC(C)C)C(N)=O,40,–
CC(=O)N[C@@H](Cc1ccc(OP(=O)(O)O)cc1)C(=O)N[C@@H](CCC(N)=O)C(=O)N(CC(=O)N[C@@H](CC(C)C)C(N)=O)Cc1ccccc1 (HELM PEPTIDE1{[ac].[O=C([C@H](Cc1ccc(OP(=O)(O)O)cc1)N[*:1])[*:2]].Q.[O=C(CN(Cc1ccccc1)[*:1])[*:2]].L.[am]}$$$$V2.0),18.9,–
CCN(CC(=O)N[C@@H](CC(C)C)C(N)=O)C(=O)[C@H](CCC(N)=O)NC(=O)[C@H](Cc1ccc(OP(=O)(O)O)cc1)NC(C)=O (HELM PEPTIDE1{[ac].[O=C([C@H](Cc1ccc(OP(=O)(O)O)cc1)N[*:1])[*:2]].Q.[CCN(CC(=O)[*:2])[*:1]].L.[am]}$$$$V2.0),19,–
C=CCNC(=O)[C@H](CC(C)C)NC(=O)CNC(=O)[C@H](CCC(N)=O)NC(=O)[C@H](Cc1ccc(OP(=O)(O)O)cc1)N(CC=C)C(C)=O,450,–
CC#CCN(CC(=O)N[C@@H](CC(C)C)C(N)=O)C(=O)[C@H](CCC(N)=O)NC(=O)[C@H](Cc1ccc(OP(=O)(O)O)cc1)NC(C)=O,83,–
COCCN(CC(=O)N[C@@H](CC(C)C)C(N)=O)C(=O)[C@H](CCC(N)=O)NC(=O)[C@H](Cc1ccc(OP(=O)(O)O)cc1)NC(C)=O (HELM PEPTIDE1{[ac].[O=C([C@H](Cc1ccc(OP(=O)(O)O)cc1)N[*:1])[*:2]].Q.[COCCN(CC(=O)[*:2])[*:1]].L.[am]}$$$$V2.0),56,–
CCSCCN(CC(=O)N[C@@H](CC(C)C)C(N)=O)C(=O)[C@H](CCC(N)=O)NC(=O)[C@H](Cc1ccc(OP(=O)(O)O)cc1)NC(C)=O,34,–
CC(=O)N[C@@H](Cc1ccc(OP(=O)(O)O)cc1)C(=O)N[C@@H](CCC(N)=O)C(=O)N(CCCCC#N)CC(=O)N[C@@H](CC(C)C)C(N)=O,44,–

# Biological target: T1, SHC-transforming protein 1
# Test: Binding affinity to Shc Src homology 2 domain by fluorescence anisotropy
# Method in brief: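 Direct binding: 5 nM N-terminal fluorescein-labelled peptide in 10 mM HEPES, 150 mM NaCl pH 7.5 with 10% (v/v) DMSO; Shc SH2 protein serially diluted from 100 μM. Excitation 485 nm, parallel and perpendicular emission at 535 nm. Kd from fitting anisotropy versus protein concentration to a single-site binding model.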
row,Kd [µM],Structure (SMILES)
1,7.2,CC(C)C[C@H](NC(=O)CNC(=O)[C@H](CCC(N)=O)NC(=O)[C@H](Cc1ccc(OP(=O)(O)O)cc1)NC(=O)CCCNC(=O)c1cc(N=C=S)ccc1-c1c2ccc(=O)cc-2oc2cc(O)ccc12)C(=O)N[C@@H](CO)C(N)=O ({X2-GABA}-[pY]QGLS-NH2)
2,8.6,CC(C)C[C@H](NC(=O)CNC(=O)[C@H](CCC(N)=O)NC(=O)[C@H](Cc1ccc(OP(=O)(O)O)cc1)NC(=O)[C@H](CC(C)C)NC(=O)CCCNC(=O)c1cc(N=C=S)ccc1-c1c2ccc(=O)cc-2oc2cc(O)ccc12)C(=O)N[C@@H](CO)C(N)=O ({X2-GABA}-L[pY]QGLS-NH2)
3,0.35,CC(C)C[C@H](NC(=O)CNC(=O)[C@H](CCC(N)=O)NC(=O)[C@H](Cc1ccc(OP(=O)(O)O)cc1)NC(=O)CCCCNC(=O)c1cc(N=C=S)ccc1-c1c2ccc(=O)cc-2oc2cc(O)ccc12)C(=O)N[C@@H](CO)C(N)=O ({X2-Ava}-[pY]QGLS-NH2)
4,8.9,CC(C)C[C@H](NC(=O)CNC(=O)[C@H](CCC(N)=O)NC(=O)[C@H](Cc1ccc(OP(=O)(O)O)cc1)NC(=O)[C@H](CC(C)C)NC(=O)CCCCNC(=O)c1cc(N=C=S)ccc1-c1c2ccc(=O)cc-2oc2cc(O)ccc12)C(=O)N[C@@H](CO)C(N)=O ({X2-Ava}-L[pY]QGLS-NH2)
5,5,CC(C)C[C@H](NC(=O)CNC(=O)[C@H](CCC(N)=O)NC(=O)[C@H](Cc1ccc(OP(=O)(O)O)cc1)NC(=O)c1cccc(CNC(=O)c2cc(N=C=S)ccc2-c2c3ccc(=O)cc-3oc3cc(O)ccc23)c1)C(=O)N[C@@H](CO)C(N)=O ({X2-3Amb}-[pY]QGLS-NH2)
6,4.7,CC(C)C[C@H](NC(=O)CNC(=O)[C@H](CCC(N)=O)NC(=O)[C@H](Cc1ccc(OP(=O)(O)O)cc1)NC(=O)CCCCCNC(=O)c1cc(N=C=S)ccc1-c1c2ccc(=O)cc-2oc2cc(O)ccc12)C(=O)N[C@@H](CO)C(N)=O ({X2-Ahx}-[pY]QGLS-NH2)

row,Structure (SMILES),Kd [µM]
1,CC(C)C[C@H](NC(=O)CNC(=O)[C@H](CCC(N)=O)NC(=O)[C@H](Cc1ccc(OP(=O)(O)O)cc1)NC(=O)c1cc(N=C=S)ccc1-c1c2ccc(=O)cc-2oc2cc(O)ccc12)C(=O)N[C@@H](CO)C(N)=O (HELM PEPTIDE1{[O=C(c1cc(N=C=S)ccc1-c1c2ccc(=O)cc-2oc2cc(O)ccc12)[*:2]].[O=C([C@H](Cc1ccc(OP(=O)(O)O)cc1)N[*:1])[*:2]].Q.G.L.S.[am]}$$$$V2.0),12.4
2,CC(C)C[C@H](NC(=O)CNC(=O)[C@H](CCC(N)=O)NC(=O)[C@H](Cc1ccc(OP(=O)(O)O)cc1)NC(=O)CCNC(=O)c1cc(N=C=S)ccc1-c1c2ccc(=O)cc-2oc2cc(O)ccc12)C(=O)N[C@@H](CO)C(N)=O (HELM PEPTIDE1{[O=C(c1cc(N=C=S)ccc1-c1c2ccc(=O)cc-2oc2cc(O)ccc12)[*:2]].[bAla].[O=C([C@H](Cc1ccc(OP(=O)(O)O)cc1)N[*:1])[*:2]].Q.G.L.S.[am]}$$$$V2.0),1.09
